bCat KO growth: beta-catenin-lacking colon tumor cell growth suppression; HCT116 beta-catenin knockout viability, CellTiter-Glo, 60 h; active compounds read low; viability, % at 10 µM; 1.5% of 140,000 active; AID 818;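 active = viability at or under a set limit, the compound median less 4 SD, cut at about 6% in these data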;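 also: 0% = Hyamine 1622 control at 20 µM and 100% = untreated cell control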
H69AR growth 86K: growth inhibitors of human H69AR lung tumor cells. H69AR lung tumor viability, ATP luminescence, 72 h; active compounds read low. viability, % at 10 µM. 6% of 85,000 active. AID 598;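 active = viability at or below 40%; inactive = viability above 40%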;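 also: multidrug resistant small cell line overexpressing MRP-1 efflux transporter; 100% = mean luminescence of untreated control wells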
HUVEC inhibit: human endothelial cell proliferation inhibition. HUVEC proliferation, CellTiter-Glo luminescence, 72 h; active compounds read low. viability, % at 10 µM (by protocol). 1.1% of 86,000 active. AID 648;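 active = viability at or below 30%; inactive = viability above 30%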;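 also: 100% = median luminescence of DMSO-only cell control wells on each plate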
PTEN del growth: suppresses growth of cells with PTEN deletion | HCT116 PTEN-null viability, CellTiter-Glo, 60 h; active compounds read low | viability, % at 10 µM | 1.2% of 140,000 active | AID 827;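 active = viability at or below a set limit, 4 SD under the median of all tested compounds, cut at about 3.7% in these data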;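 also: PTEN knockout HCT116 line with beta catenin targeted HCT116 as companion control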
Phagocytosis inh: blocks phagocytosis by macrophages | J774A.1 macrophage IgG-bead phagocytosis, imaging | inhibition, % at 5 µM | 0.07% of 110,000 active;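 active = inhibition above the mean of the plate negative controls plus 5 SD, cut at about 13% in these data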;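 also: phagocytic index as fraction of beads internalized from green versus red external bead signal; plate controls were DMSO negative control for no effect and cytochalasin-D positive control for full effect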
Fibroblast inh: blocks proliferation of human lung fibroblasts; LL 47 human lung fibroblast viability, ATP luminescence; active compounds read low; viability, % at 10 µM; 1.1% of 85,000 active; AID 719;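 active = viability at or below 50% in the single dose screen; inactive = viability above 50%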;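 also: compound exposure lasted 72 h before the ATP readout; 100% = median luminescence of untreated cell-only wells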
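Times – overnight cell rest, 72 h compound treatment at 37 °C · Test system – human lung fibroblast line LL 47, low passage · Amount – 1,150 cells in each well · Controls – cell-only wells, no compound · Doses – 0.1% DMSO in all compound wells · Measured by – CellTiter-Glo luminescence · Buffer or medium – IMEM plus 15% FBS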
Starred values were filed as active, the others as inactive. Many of the other results were omitted from the sample, so hits are more common in it than they were.

How did O=c1cc(CN2CCN(c3ccccc3)CC2)c2cc(O)c(-c3ccccc3)cc2o1 do in these assays?
bCat KO growth: 87; H69AR growth 86K: 5.0*; HUVEC inhibit: 35; PTEN del growth: 84; Phagocytosis inh: -1; Fibroblast inh: 48*

What do the screens show for `O=C(CSc1ncnc2c1oc1ccccc12)Nc1cccc(F)c1`?
bCat KO growth: 94; H69AR growth 86K: 70; HUVEC inhibit: 74; PTEN del growth: 91; Phagocytosis inh: -1; Fibroblast inh: 92

Results for Cc1nnc(NCc2ccco2)c2ccccc12 ?
bCat KO growth: 93; H69AR growth 86K: 80; HUVEC inhibit: 98; PTEN del growth: 90; Phagocytosis inh: 0; Fibroblast inh: 97

How did OC(COc1cccc2ccccc12)CN1CCCC1 (centres undefined) do in these assays?
bCat KO growth: 95; H69AR growth 86K: 96; HUVEC inhibit: 93; PTEN del growth: 102; Phagocytosis inh: -4; Fibroblast inh: 94

Results for O=C(CC(SCc1ccco1)c1ccc(O)cc1)c1cccs1 (centres undefined) ?
bCat KO growth: 11; H69AR growth 86K: 13*; HUVEC inhibit: 74; PTEN del growth: 20; Phagocytosis inh: 1; Fibroblast inh: 86

Results for CCOC(=O)C(C)(C)N(Cc1ccc(C)cc1)S(=O)(=O)c1ccc(Cl)c([N+](=O)[O-])c1 ?
bCat KO growth: 0.9*; PTEN del growth: 0.8*; Phagocytosis inh: -9

How did COc1ccc(OCCn2c(NC(=O)c3ccco3)nc3ccccc32)cc1 do in these assays?
bCat KO growth: 63; H69AR growth 86K: 39*; HUVEC inhibit: 78; PTEN del growth: 38; Phagocytosis inh: -1; Fibroblast inh: 59

What do the screens show for `COc1ccc2c(c1)c(=O)oc1c(C)c3occ(C)c3cc12`?
H69AR growth 86K: 35*; HUVEC inhibit: 116; Fibroblast inh: 102

How did CSCC[C@H](NC(=O)c1nn(C)c(=O)c2ccccc12)c1nc2ccccc2[nH]1 do in these assays?
bCat KO growth: 78; H69AR growth 86K: 70; HUVEC inhibit: 93; PTEN del growth: 80; Fibroblast inh: 93

What do the screens show for `O=S(=O)(Cc1ccccc1)N1CCc2ccccc21`?
bCat KO growth: 60; H69AR growth 86K: 28*; HUVEC inhibit: 77; PTEN del growth: 44; Phagocytosis inh: -1; Fibroblast inh: 96

How did COC(=O)c1sc2nc(-c3ccccc3)nc(N3CCN(C)CC3)c2c1C do in these assays?
bCat KO growth: 58; H69AR growth 86K: 71; HUVEC inhibit: 46; PTEN del growth: 58; Phagocytosis inh: 5; Fibroblast inh: 80

How did COc1ccc(S(=O)(=O)Nc2cc(Cl)ccc2OC)cc1 do in these assays?
bCat KO growth: 19; H69AR growth 86K: 19*; HUVEC inhibit: 39; PTEN del growth: 18; Phagocytosis inh: 2; Fibroblast inh: 52

How did Cc1ccc(NC2(c3nnnn3-c3c(C)cccc3C)CCCCC2)cc1 do in these assays?
bCat KO growth: 67; PTEN del growth: 66; Phagocytosis inh: -9

Results for O=C(OCc1nnc(-c2ccccc2)o1)c1ccc(S(=O)(=O)NCc2ccco2)cc1 ?
bCat KO growth: 96; H69AR growth 86K: 90; HUVEC inhibit: 97; PTEN del growth: 89; Phagocytosis inh: 0; Fibroblast inh: 99

How did CN(C)CCCN(C(=O)c1ccc2c(c1)CCCC2)c1nc2c(F)cccc2s1 do in these assays?
bCat KO growth: 29; PTEN del growth: 16

What do the screens show for `CCOC(CNC(=O)c1cccn2c(=O)c3cc(Cl)ccc3nc12)OCC`?
bCat KO growth: 59; H69AR growth 86K: 38*; HUVEC inhibit: 74; PTEN del growth: 59; Phagocytosis inh: 1; Fibroblast inh: 97

How did S=C(NCCc1ccccc1)NC1CCCCCC1 do in these assays?
bCat KO growth: 70; PTEN del growth: 67; Phagocytosis inh: 0

What do the screens show for `Cc1ccc(Cc2nnc3n(-c4ccccc4)nc(C(=O)c4ccccc4)n3c2=O)cc1`?
bCat KO growth: 39; H69AR growth 86K: 21*; HUVEC inhibit: 55; PTEN del growth: 40; Fibroblast inh: 95

What do the screens show for `Cc1cc(NCCCn2ccnc2)n2ncc(-c3ccccc3)c2n1`?
bCat KO growth: 78; H69AR growth 86K: 27*; HUVEC inhibit: 68; PTEN del growth: 76; Phagocytosis inh: 0; Fibroblast inh: 82

What do the screens show for `CCOC(=O)c1c(NC(=O)Cc2cccs2)sc(C(=O)NC2CCCCC2)c1C`?
bCat KO growth: 76; PTEN del growth: 78

Results for CC1CCN(c2oc(-c3ccccc3Cl)nc2C#N)CC1 ?
bCat KO growth: 88; H69AR growth 86K: 84; HUVEC inhibit: 91; PTEN del growth: 82; Phagocytosis inh: 0; Fibroblast inh: 96

What do the screens show for `CCCCc1ccc(NC(=S)Nc2ccc(Cl)c(S(=O)(=O)N(C)C)c2)cc1`?
bCat KO growth: 58; PTEN del growth: 49; Phagocytosis inh: -2

How did COc1cccc(-c2nnc3n2N=C(C(C)(C)C)CS3)c1 do in these assays?
bCat KO growth: 5.5*; H69AR growth 86K: 98; HUVEC inhibit: 36; PTEN del growth: 4; Fibroblast inh: 52

What do the screens show for `CC(=O)C1(C)OC(N)=C(C#N)C(c2ccccc2)C1(C#N)C#N` (centres undefined)?
bCat KO growth: 89; H69AR growth 86K: 38*; HUVEC inhibit: 98; PTEN del growth: 101; Phagocytosis inh: 2; Fibroblast inh: 94

Results for Cc1cc(N2CCCCC2)n2ncc(-c3ccccc3)c2n1 ?
bCat KO growth: 76; H69AR growth 86K: 38*; HUVEC inhibit: 81; PTEN del growth: 73; Phagocytosis inh: 0; Fibroblast inh: 87

What do the screens show for `Cc1ccc(S(=O)(=O)N2CCN(C(=O)COc3ccc(NC(=O)c4ccco4)cc3)CC2)cc1`?
bCat KO growth: 90; H69AR growth 86K: 37*; HUVEC inhibit: 88; PTEN del growth: 82; Phagocytosis inh: 1; Fibroblast inh: 106

Results for CC(C)c1ccc(S(=O)(=O)N2CCN(CC(=O)Nc3ccc4c(c3)OCO4)CC2)cc1 ?
bCat KO growth: 71; H69AR growth 86K: 54; HUVEC inhibit: 82; PTEN del growth: 87; Phagocytosis inh: -1; Fibroblast inh: 90

What do the screens show for `COc1cccc(C2=NOC(C(=O)NCc3ccco3)C2)c1` (centres undefined)?
bCat KO growth: 61; H69AR growth 86K: 36*; HUVEC inhibit: 73; PTEN del growth: 50; Fibroblast inh: 95

How did O=C(Oc1oc(-c2ccco2)nc1C=Nc1ccccc1)c1ccoc1 do in these assays?
bCat KO growth: 98; H69AR growth 86K: 38*; HUVEC inhibit: 72; PTEN del growth: 96; Phagocytosis inh: 1; Fibroblast inh: 87

Results for CSc1nnc2c3cc(F)ccc3n(Cc3ccccc3)c2n1 ?
H69AR growth 86K: 33*; HUVEC inhibit: 56; Phagocytosis inh: 3; Fibroblast inh: 81

Compound activity deposited in PubChem BioAssay by several laboratories.
